This is an account of results in ChEMBL document CHEMBL3098000, “Imatinib analogs as potential agents for PET imaging of Bcr-Abl and c-KIT expression at a kinase level” (Bioorg Med Chem, 2014).

In one data set the target is Bcr/Abl fusion protein (Homo sapiens, UniProt P00519). In words: Inhibition of Bcr-Abl (unknown origin) phosphorylation by spectrophotometric assay. The class given is protein assay.
Data set [1] concerns Intestine. In words: Drug uptake in intestine of mouse xenografted with human U87WT cells expressing human wild type c-KIT after 45 mins by PET analysis. Format: ADME, tissue-based. To be noted: in vivo, 0.75 h. In general terms: Xenograft models place foreign cells or tissue in a host animal.
Data set [2] deals with Intestine. In words: Drug uptake in intestine of mouse xenografted with human U87 cells after 45 mins by PET analysis. The class given is ADME, U-87MG ATCC. To be noted: in vivo, 0.75 h.
The next data set has as its system Mus musculus. In words: Drug uptake in mouse xenografted with human K562 cells expressing Bcr-Abl after 45 mins by PET analysis. Format: ADME, organism-based. To be noted: in vivo, 0.75 h.
In data set [3] the test system is K562. In words: Drug uptake in human K562 cells expressing Bcr-Abl after 30 to 210 mins in presence of unlabelled STI-571. The class given is ADME, cell-based.
For data set [4], the system named is Intestine. In words: Drug uptake in intestine of mouse xenografted with human U87WT cells expressing human wild type c-KIT at 100 uCi, iv after 60 to 120 mins by PET analysis. As to conditions: in vivo; call rule not given here. The class given is ADME, organism-based. Put shortly:
(§1)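 Nude mice carried K562, U87 or U87WT tumor cells injected in Matrigel (200 μl) into the dorsal shoulder areas. [18F]STI-571, labeled by nucleophilic substitution, was given at 100 μCi/mouse i.v. MicroPET imaging was done at 30, 60 and 90 min, with images also shown at 60 and 120 min. Some mice were sacrificed at 60 or 90 min for tissue sampling and autoradiography.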

Data set [5] is described as follows: Drug uptake in human U87WT cells expressing human wild type c-KIT after 1 to 2 hrs. The class given is ADME, cell-based. Put shortly:
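Cells were incubated with [18F]STI-571, and tracer accumulation and washout were measured at 1 and 2 h. U87WT cells were made by retroviral transduction of U87 cells with wild-type human c-KIT receptor. Specificity was tested by blocking with excess unlabelled STI-571.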

Data set [6] in a line: Drug uptake in mouse digestive tract xenografted with human U87WT cells expressing human wild type c-KIT at 100 uCi, iv after 15 to 120 mins by PET analysis. The class given is ADME, organism-based. As to conditions: in vivo. The method in brief: as §1
Data set [7] concerns K562. In words: Drug uptake in human K562 cells expressing Bcr-Abl after 1 to 2 hrs. The class given is ADME, cell-based.
For data set [8], the system named is Tumour. In words: Drug uptake in tumor of mouse xenografted with human U87WT cells expressing human wild type c-KIT at 100 uCi, iv after 60 to 120 mins by PET analysis. The class given is ADME, organism-based, Neoplasm. To be noted: in vivo. Put shortly:
as §1

Data set [9] in a line: Drug uptake in mouse right shoulder xenografted with human U87 cells at 100 uCi, iv after 15 to 120 mins by PET analysis. The class given is ADME, organism-based, U-87MG ATCC. As to conditions: in vivo, in the assay text read “U87WT cells” for “U87 cells”. The method in brief:
as §1

In data set [10] the test system is Intestine. In words: Drug uptake in intestine of mouse xenografted with human K562 cells expressing Bcr-Abl at 100 uCi, iv after 60 to 120 mins by PET analysis. The class given is ADME, organism-based. As to conditions: in vivo. The method in brief: as §1
A short description of data set [11]: Drug uptake in mouse right shoulder xenografted with human U87WT cells expressing human wild type c-KIT at 100 uCi, iv after 15 to 120 mins by PET analysis. The class given is ADME, organism-based. To be noted: in vivo. The method in brief: as §1
For data set [12], the system named is K562. In words: Drug uptake in human K562 cells expressing Bcr-Abl incubated for 1 to 2 hrs measured after drug washout. The class given is ADME, cell-based.
Data set [13] relates to Intestine. In words: Drug uptake in intestine of mouse xenografted with human U87 cells at 100 uCi, iv after 60 to 120 mins by PET analysis. The class given is ADME, organism-based, U-87MG ATCC. To be noted: in vivo. Put shortly: as §1
Data set [14] deals with Tumour. In words: Drug uptake in tumor of mouse xenografted with human K562 cells expressing Bcr-Abl at 100 uCi, iv after 60 to 120 mins by PET analysis. The class given is ADME, organism-based, Neoplasm. To be noted: in vivo. The method in brief: as §1
Data set [15] concerns Tumour. In words: Drug uptake in tumor of mouse xenografted with human U87 cells at 100 uCi, iv after 60 to 120 mins by PET analysis. Format: ADME, organism-based, Neoplasm, U-87MG ATCC. As to conditions: in vivo. Put shortly: as §1
Data set [16] relates to K562. In words: Drug uptake in human K562 cells expressing Bcr-Abl after 30 mins. The class given is ADME, cell-based. To be noted: k562, 0.5 h.
Data set [17] concerns Liver. In words: Drug uptake in liver of mouse xenografted with human K562 cells expressing Bcr-Abl at 100 uCi, iv after 60 to 120 mins by PET analysis. To be noted: in vivo. Format: ADME, organism-based. The method in brief: as §1
Data set [18] is described as follows: Drug uptake in mouse digestive tract xenografted with human K562 cells expressing Bcr-Abl at 100 uCi, iv after 15 to 120 mins by PET analysis. As to conditions: in vivo. The class given is ADME, organism-based. The method in brief: as §1
Data set [19] has as its system Liver. In words: Drug uptake in liver of mouse xenografted with human U87 cells at 100 uCi, iv after 60 to 120 mins by PET analysis. Format: ADME, organism-based, U-87MG ATCC. To be noted: in vivo. The method in brief:
as §1

Data set [20] concerns Liver. In words: Drug uptake in liver of mouse xenografted with human U87WT cells expressing human wild type c-KIT at 100 uCi, iv after 60 to 120 mins by PET analysis. Format: ADME, organism-based. As to conditions: in vivo. The method in brief:
as §1

Data set [21] is described as follows: Drug uptake in human wild-type U87 cells incubated for 1 to 2 hrs measured after drug washout.
The nature of data set [22]: Drug uptake in mouse digestive tract xenografted with human U87 cells at 100 uCi, iv after 15 to 120 mins by PET analysis. The class given is ADME, organism-based, U-87MG ATCC. To be noted: in vivo. The method in brief: as §1
Data set [23] can be described thus: Drug uptake in mouse right shoulder xenografted with human K562 cells expressing Bcr-Abl at 100 uCi, iv after 15 to 120 mins by PET analysis. The class given is ADME, organism-based. As to conditions: in vivo. Put shortly: as §1

By IC50 is commonly meant the concentration that inhibits the measured activity by half. Low values mean inhibition by little substance, high ones a need for much substance.

Each structure is given as a SMILES string.

Bcr/Abl fusion protein, sequence (P00519 whole entry, the tested form may be a part): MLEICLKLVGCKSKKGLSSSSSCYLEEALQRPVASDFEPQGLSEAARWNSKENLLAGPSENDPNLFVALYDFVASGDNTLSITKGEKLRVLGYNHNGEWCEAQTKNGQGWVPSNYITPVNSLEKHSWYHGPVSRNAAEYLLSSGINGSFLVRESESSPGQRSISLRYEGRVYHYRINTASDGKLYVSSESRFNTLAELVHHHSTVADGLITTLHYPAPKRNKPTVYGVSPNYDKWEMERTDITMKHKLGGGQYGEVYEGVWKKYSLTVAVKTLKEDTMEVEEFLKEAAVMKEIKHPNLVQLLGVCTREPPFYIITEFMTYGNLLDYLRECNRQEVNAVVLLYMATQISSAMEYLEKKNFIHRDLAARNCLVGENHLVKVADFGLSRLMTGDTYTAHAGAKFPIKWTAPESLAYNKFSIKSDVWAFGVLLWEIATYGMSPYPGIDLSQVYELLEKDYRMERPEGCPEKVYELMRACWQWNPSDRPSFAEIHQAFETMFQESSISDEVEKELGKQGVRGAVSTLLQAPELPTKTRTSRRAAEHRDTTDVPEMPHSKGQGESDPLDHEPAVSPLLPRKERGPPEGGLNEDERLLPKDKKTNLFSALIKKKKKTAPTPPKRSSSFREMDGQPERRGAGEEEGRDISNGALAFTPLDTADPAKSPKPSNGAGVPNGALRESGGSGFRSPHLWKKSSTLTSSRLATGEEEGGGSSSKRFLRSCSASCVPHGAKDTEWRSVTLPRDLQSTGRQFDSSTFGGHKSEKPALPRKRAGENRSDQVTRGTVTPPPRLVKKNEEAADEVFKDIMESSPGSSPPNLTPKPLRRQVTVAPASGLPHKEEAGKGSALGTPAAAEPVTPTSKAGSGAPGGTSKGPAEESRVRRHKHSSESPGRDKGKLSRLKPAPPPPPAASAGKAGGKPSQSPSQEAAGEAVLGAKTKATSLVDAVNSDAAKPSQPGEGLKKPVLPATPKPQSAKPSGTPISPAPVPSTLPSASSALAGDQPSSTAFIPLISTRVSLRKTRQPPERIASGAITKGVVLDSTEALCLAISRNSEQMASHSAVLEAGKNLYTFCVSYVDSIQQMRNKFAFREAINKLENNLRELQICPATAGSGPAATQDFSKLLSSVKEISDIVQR
Bcr/Abl fusion protein, sequence (P11274 whole entry, further chain, the tested form may be a part): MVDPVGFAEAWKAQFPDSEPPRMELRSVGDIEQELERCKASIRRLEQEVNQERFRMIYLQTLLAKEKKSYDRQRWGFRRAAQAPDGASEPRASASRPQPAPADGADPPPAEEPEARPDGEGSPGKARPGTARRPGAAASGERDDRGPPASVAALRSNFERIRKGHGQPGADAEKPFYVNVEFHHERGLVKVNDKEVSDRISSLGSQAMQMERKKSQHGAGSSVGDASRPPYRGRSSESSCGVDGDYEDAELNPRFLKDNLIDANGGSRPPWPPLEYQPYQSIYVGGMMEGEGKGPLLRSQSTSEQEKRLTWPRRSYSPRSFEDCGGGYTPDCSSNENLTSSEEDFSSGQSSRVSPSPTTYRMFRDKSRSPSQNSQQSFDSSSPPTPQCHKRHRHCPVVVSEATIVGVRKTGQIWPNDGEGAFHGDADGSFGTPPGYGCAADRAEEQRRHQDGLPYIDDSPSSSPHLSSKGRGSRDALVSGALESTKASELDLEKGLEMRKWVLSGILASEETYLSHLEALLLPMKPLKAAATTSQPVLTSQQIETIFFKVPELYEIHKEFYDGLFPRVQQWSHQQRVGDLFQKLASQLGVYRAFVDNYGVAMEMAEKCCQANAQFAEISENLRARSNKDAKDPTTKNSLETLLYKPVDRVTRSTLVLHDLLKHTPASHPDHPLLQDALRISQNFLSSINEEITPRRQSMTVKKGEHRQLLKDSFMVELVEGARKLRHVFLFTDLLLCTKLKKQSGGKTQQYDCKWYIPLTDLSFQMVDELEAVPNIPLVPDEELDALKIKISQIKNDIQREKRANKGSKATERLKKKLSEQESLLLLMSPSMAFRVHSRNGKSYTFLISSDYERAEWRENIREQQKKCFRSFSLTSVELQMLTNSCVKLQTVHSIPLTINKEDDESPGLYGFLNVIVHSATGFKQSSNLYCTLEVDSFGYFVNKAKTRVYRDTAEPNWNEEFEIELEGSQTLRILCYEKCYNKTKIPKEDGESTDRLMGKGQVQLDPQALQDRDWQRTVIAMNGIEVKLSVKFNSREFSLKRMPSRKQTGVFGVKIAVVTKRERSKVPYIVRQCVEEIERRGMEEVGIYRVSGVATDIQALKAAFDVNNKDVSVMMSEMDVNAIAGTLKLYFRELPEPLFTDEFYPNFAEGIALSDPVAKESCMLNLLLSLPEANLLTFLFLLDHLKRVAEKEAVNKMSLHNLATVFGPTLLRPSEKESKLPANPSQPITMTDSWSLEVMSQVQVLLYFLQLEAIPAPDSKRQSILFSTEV

Regarding `Cc1ccc(NC(=O)c2ccc(CN3CCN(CCO)CC3)cc2)cc1Nc1nccc(-c2cccnc2)n1`, the concentration for half-maximal inhibition (IC50) against Bcr/Abl fusion protein worked out at 7080 nM.
Consider `OC[C@H]1O[C@@H](O)[C@H]([18F])[C@@H](O)[C@@H]1O` [FLUDEOXYGLUCOSE-F18], for which the Drug uptake entry in the data set with Intestine [1], with Intestine [2] and in the data set with Mus musculus was “Active” throughout.
`Cc1ccc(NC(=O)c2ccc(CN3CCN(CCF)CC3)cc2)cc1Nc1nccc(-c2cccnc2)n1`: on Bcr/Abl fusion protein, the IC50 is 1380 nM. This counts as single-digit micromolar.
For `Cc1ccc(NC(=O)c2ccc(CN3CCN(CC[18F])CC3)cc2)cc1Nc1nccc(-c2cccnc2)n1`, the Drug uptake result in the data set with K562 [3] was “Not Active”; in the data set on Intestine [4] it was “Active”; in data set [5] it was “Not Active”; in data set [6] it was “Active”; in the data set with K562 [7] it was “Active”; in the data set on Tumour [8] it was “Active”. The Drug uptake result (in [9]; in the data set on Intestine [10]; in data set [11]; in the data set with K562 [12]; with Intestine [13]; in the data set on Tumour [14]) was “Active” each time. In addition, the Drug uptake entry (with Tumour [15]; in the data set with K562 [16]; in the data set on Liver [17]; in data set [18]; with Liver [19]; with Liver [20]) was “Active” each time. The Drug uptake result is listed as “Not Active” in [21], “Active” in [22] and “Active” in data set [23].
Take `Cc1ccc(NC(=O)c2ccc(CN3CCN(Cc4ccc(I)cc4)CC3)cc2)cc1Nc1nccc(-c2cccnc2)n1`: at Bcr/Abl fusion protein, it took 739 nM to reach half-maximal inhibition (IC50).
